# Test results reported in ChEMBL document CHEMBL4513216, “Probing the Open Global Health Chemical Diversity Library for Multistage-Active Starting Points for Next-Generation Antimalarials” (ACS Infect Dis, 2020).
# Test: Toxicity liver stage against HepG2, at 10uM
# Format: cell-based
# Parameters: test concentration 10 uM, cell line HepG2-A16-CD81EGFP
# Conditions: human, HepG2-A16-CD81EGFP cells; read-out: INHIBITION
# In short: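 Uninfected HepG2-A16-CD81EGFP cells, 3 × 10^3 per well, 1536-well, plated on prespotted compound at 10 μM final, parasite-free screening media added to match infected plates; puromycin 10 μM positive, DMSO 0.5% negative; run in parallel with 48 h PbLuc assay at 37 °C, 5% CO2; viability by CellTiter-Glo luminescence, normalized to controls.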
row,Compound,cytotoxicity at 10 µM [%]
1,CC(C)CN1C[C@@H]2OCC(=O)N(Cc3nccn3C)[C@@H]2C1,0.174
2,O[C@@H]1C[C@@H](c2nc(-c3ccccc3)no2)N(Cc2cccnc2)C1,3.69
3,CC(=O)N1CCC(N2CCOC[C@H]2c2nc(-c3ccccc3)c[nH]2)CC1,1.74
4,COC(=O)[C@@H]1Cc2ncn(C)c2CN1S(=O)(=O)c1ccc(C)cc1,2.08
5,CN1CC[C@H](N(Cc2ccccc2)C2COC2)C[C@H](O)C1,4.27
6,CC(C)CN1CC(O)CN(C(=O)c2cccc(C(F)(F)F)c2)CC1=O (centres undefined),-7.08
7,COCCCN(Cc1ccccn1)S(=O)(=O)c1ccc(OC)cc1,5.85
8,O=C(NCCN1CCOCC1)c1nc2ccccc2c(=O)[nH]1,11.3
9,Cc1nn(C)c2nc(C(C)C)cc(C(=O)Nc3n[nH]c(C4CC4)n3)c12,-4.38
10,O=C1CC(NS(=O)(=O)c2ccc(Cl)cc2)CN1 (centres undefined),6.66
11,CS(=O)(=O)C1CCN(S(=O)(=O)Cc2cccc(F)c2)CC1,-19.1
12,O=C(Cc1cccs1)NCC1Cn2nnc(-c3ccoc3)c2CO1 (centres undefined),6.06
13,CS(=O)(=O)N1CCc2ccc(=O)n(CC3CCOCC3)c2CC1,6.4
14,CN(Cc1cccnc1)CC1CC12CCN(Cc1nccs1)CC2 (centres undefined),10.2
15,O=C(c1ccc(F)cc1)N1C[C@@H]2CN(c3ncccn3)C[C@@H]2C1,7.98
16,CC(=O)N1C[C@H]2CCCN(c3ncc(C)cn3)[C@H]2C1,9.52
17,CCS(=O)(=O)N1CCN(C(=O)C(C)C)CC2(CC(=O)N(C)C2)C1 (centres undefined),8.4
18,CCN1C(=O)CC[C@@H]2[C@H]1CCN2S(=O)(=O)Cc1ccc(C)cc1,0.0218
19,CN(Cc1cn2c(n1)CN(C(=O)C1CCCO1)CC2)Cc1ccco1 (centres undefined),8.24
20,Cn1cnnc1S(=O)(=O)C1CCN(S(=O)(=O)C2CC2)CC1,-9.99
21,Cc1c(-c2cc(-c3cnn(C)c3C)n(CC(=O)NC3CC3)n2)cnn1C,9.26
22,CCn1nc(C)c2c1cnn2CC(=O)Nc1ccc(OC)cc1C,-80.1

row,Compound,cytotoxicity at 10 µM [%]
1,Cn1ncc(C(=O)O)c1C(=O)Nc1nc2ccccc2s1,7.9
2,Cc1c(NC(=O)c2cccc(Br)c2)c(C(=O)N(C)C)nn1C,2.35
3,O=C(CCc1cccnc1)N1CCCCC1c1ccn2ccnc2n1 (centres undefined),-4.28
4,CNc1cncc(C2CCCN2Cc2cccc(C)n2)n1 (centres undefined),-8.3
5,CO[C@H]1CCN(C(=O)c2ccc3oc(C)cc3c2)C[C@@]12CCCO2,25.9
6,CC(=O)N1CCN([C@@H]2CCC[C@@H](N(C)C(=O)C3CC3)[C@H]2O)CC1,-5.97
7,Cn1nc(C2CCNC2)c2c(C(=O)NC3CC3)cc(C3CC3)nc21 (centres undefined),13.9
8,CN(Cc1cc(Br)c2c(c1)OCO2)Cc1cscn1,-12.2
9,Cc1ccc(S(=O)(=O)Cc2nsc(N(C)C)n2)c(C)c1,-25.2
10,CC1CCCN(S(=O)(=O)NCCCn2ccc3ccccc32)C1 (centres undefined),13.6
11,CC(NCc1cccc(NC(=O)C2CCCCC2)c1)c1cnn(C)c1 (centres undefined),-0.26
12,Cc1ccc(-c2cc(C(=O)NCC3CCOC3)n[nH]2)s1 (centres undefined),-4.09
13,Cc1cnc(C(=O)N2CCC(COCc3ccccc3)C2)cn1 (centres undefined),7.54
14,CC(C)(C)c1nc(CC(=O)NCCC(=O)Nc2ccncc2)cs1,12.8
15,O=C(c1ccccc1O)N1CCn2c(nnc2C(F)(F)F)C1,14.6
16,Cc1noc(CCCC(=O)N2CCN(C)CC2c2ccccc2)n1 (centres undefined),-6.73
17,COc1cccc(C2CCCN2C(=O)NCCCn2cccn2)c1 (centres undefined),15.5
18,CC(C)COc1cncc(NC(CO)c2ccco2)n1 (centres undefined),-5.08
19,COCc1noc(C2(c3ccc(Cl)cc3)CCOCC2)n1,1.86
20,Cc1cc2n(n1)CC(CNC1CCN(CCc3ccccc3)CC1)CN2 (centres undefined),2.7
21,c1ccc(-c2noc(CNC3CCCN(c4cccnn4)C3)n2)nc1 (centres undefined),4.86
22,CCNC(=O)N(CCCO)C1CCCc2ccccc21 (centres undefined),-11

row,Compound,cytotoxicity at 10 µM [%]
1,CCc1nc(C(=O)N2CCN(CCc3ccc(OC)cc3)CC2)c[nH]1,-9.56
2,COc1cc2c(cc1OC)S(=O)(=O)N(Cc1ccc(C)cc1)C2=O,8.74
3,CC(=O)Nc1ccc(/C=C/c2ncc(C(=O)O)s2)cc1,-3.54
4,CC1CCCN(C(=O)c2ncncc2Cl)C1 (centres undefined),8.43
5,CCC1(CNCc2ncc[nH]2)CCCC1,-3.09
6,Cc1cccc(CNc2nnc(C(C)C)o2)c1,12.2
7,Cc1cnc(C(=O)N2C[C@H](N3CCOCC3)[C@@H]3OCCC[C@@H]32)cn1,-107
8,CCOC1COC2(CCN(S(=O)(=O)c3ccc(F)cc3)CC2)C1 (centres undefined),-109
9,COCCN1C[C@H]2[C@@H](C1)N(C(=O)COc1ccccc1)CC[C@H]2OC,-1.34
10,CNc1nc2c(s1)C(=O)CN(C(=O)[C@@H](N)Cc1cccc(OC)c1)C2,-4.08
11,CC(C)[C@H](NS(C)(=O)=O)C(=O)NCc1cc(-c2cccc(Cl)c2)nn1C,-5.47
12,Cn1ccnc1SCCNC(=O)Cn1cnc2ccccc2c1=O,-20.7
13,CCCN1CCCC2(CCN(C(=O)CCCn3cncn3)C2)C1=O (centres undefined),-1.84
14,CC(=O)N1C[C@H]2CNC[C@@]2(C(=O)NCCNc2ccncc2C)C1,-6.4
15,OC1(CN2CCCC2)CCCN(Cc2cnc(-c3ccccc3)nc2)C1 (centres undefined),-11.9
16,CN(Cc1cnn(C)c1)C1CCN(c2cccc(-c3cscn3)c2)CC1,-0.724
17,CCOc1ccc(CN2CCN(CCOC)[C@@H]3CS(=O)(=O)C[C@@H]32)cc1,-1.25
18,CC(C)C1CN(S(=O)(=O)C2CC2)CCCN1Cc1ccc(F)cc1 (centres undefined),7.01
19,CCCn1cc(C(=O)NCCc2ccncc2)c(C)n1,11.2
20,NCc1cn(CC2CCCN(C(=O)NCc3ccc(Cl)cc3)C2)nn1 (centres undefined),-22
21,CN(C)C(C(=O)N1CC(Oc2ccccc2F)C1)c1ccccc1F (centres undefined),-0.598
22,NC(=O)CN1CC2(CCC1=O)CCN(Cc1ccc(Cl)c(F)c1)CC2,-5

row,Compound,cytotoxicity at 10 µM [%]
1,COC[C@@]12CC[C@@H](N3CCOCC3)C[C@H]1CCN(c1ncccc1C)C2,-1.33
2,CCNc1ccnc(NC2CCN(C(=O)c3ccc(C)cc3)CC2)n1,5.09
3,COc1ccc(OC)c(-n2cnnc2CN)c1,-4.4
4,COc1ccccc1OCCCc1cc(C#N)ccn1,-11.5
5,CC(=O)Nc1ccc(CNC(=O)CNCc2nnc(C)o2)cc1,10.7
6,Cc1nn(C)c(C)c1-c1cc(-c2cc(CC(=O)O)cs2)nc(N)c1C#N,0.701
7,CCc1ncc(C(=O)N2CCN(c3cnn(C)c(=O)c3)CC2)cn1,-8.3
8,Clc1ccc(C2NCCc3cc4c(cc32)OCCO4)cc1 (centres undefined),-16.3
9,O=C1NCC2(CCCN(CCc3ccccc3)C2)Oc2ccccc21 (centres undefined),2.93
10,Cc1cccc(N2CCN(C(=O)CCc3c(C)noc3Cl)CC2)c1,-9.73
11,CCc1noc(C)c1C(=O)N1CCCC1Cn1cccn1 (centres undefined),-3.04
12,O=C1COc2cc(C(=O)NS(=O)(=O)c3ccc(F)cc3)ccc2N1,-8.47
13,CCN(CC1CCOC1)C(=O)c1ccccc1S(C)(=O)=O (centres undefined),-0.945
14,Cc1csc(N2CCN(CC(=O)NC3CCOCC3)CC2C)n1 (centres undefined),-7.13
15,CC(C)n1cc(CN2CCCN(C(=O)COC3CCCC3)CC2)cn1,-15.5
16,CCc1nnc2n1CCN(CC(=O)Nc1cc(C)nn1C)C2,6.98
17,CCN(Cc1ccc2c(c1)OCCO2)C(=O)NC(C)Cn1cccn1 (centres undefined),-10.6
18,COc1cc(CNc2cc(N3CCCC3CO)ncn2)ccn1 (centres undefined),-28.5
19,O=C1NCC(C(=O)Nc2ncc(Cc3ccccc3)s2)N1 (centres undefined),5.92
20,CC(C(=O)NCc1ccc(N2CCCC2)nc1)S(C)(=O)=O (centres undefined),-13.4
21,COc1ccc(CCCNCc2c(C)nn(C)c2N(C)C)cc1OC,-19.2
22,c1cnn(CC2CN(Cc3nc(-c4ccoc4)no3)CCO2)c1 (centres undefined),-23.8

row,Compound,cytotoxicity at 10 µM [%]
1,COc1cc(CNC(=O)c2c(C)noc2C(C)C)ccn1,-7.9
2,COc1cccc(S(=O)(=O)NC(=O)COc2c(C)cccc2C)c1,-5.84
3,CCN(Cc1ccc2c(c1)OCCO2)S(=O)(=O)N(C)C(C)C,-9.21
4,Cc1ccc(-c2nc(CN3CCc4c(ncn4C)C3)cs2)o1,-11.3
5,CC(C)c1cc(CNC(=O)N2CCC(Cc3cnn(C)c3)C2)on1 (centres undefined),-10.9
6,CC(=O)N1CCCN(C(=O)CCc2c(C)noc2C)CC1,-6.38
7,Cc1cc(C)n(C2CN(CC(O)c3ccc4c(c3)OCO4)C2)n1 (centres undefined),-15.7
8,Cn1cc(C2CCCN2CCCc2nc(-c3cccs3)no2)cn1 (centres undefined),-6.88
9,Cc1cc(C(=O)NCc2cccnc2OC(C)C)no1,-7.37
10,Cc1ccc(CN2CC[C@H]3CO[C@H](CN4CCN(C)CC4)[C@H]3C2)o1,-118
11,Cn1nccc1-c1nnn2c1COCC(CNC1CCOCC1)C2 (centres undefined),-103
12,Cn1cncc1CNC1CC2(CCN(CC3CC3)CC2)c2ccccc21 (centres undefined),0.565
13,Cc1ccc(Oc2cc(CN)ccn2)cc1C,-0.578
14,NCC1[C@H]2CN(Cc3ccccc3F)C[C@@H]12 (some centres undefined),-7.52
15,CS(=O)(=O)N1CCOCC2(CN(Cc3nccs3)CCO2)C1 (centres undefined),7.49
16,CCS(=O)(=O)N1CCC2(CC1)CN(c1cccnc1)C(=O)CO2,-109
17,Fc1ccc(CN2CCCn3cnc(COCC4CC4)c3C2)cc1,7.43
18,CC(C)N(C)Cc1cncc2c1CCN(C(=O)c1ccccc1F)C2,2.35
19,O=C1NCC[C@]12CN(Cc1nccs1)C[C@H]2c1ccccc1,11
20,CCc1ccc(NC(=O)N2C[C@@H]3C[C@H](C(=O)N4CCCC4)[C@H](C2)O3)cc1,-6.71
21,CSCCCN1C[C@@H]2CC[C@H]1CN(Cc1[nH]cnc1C)C2,1.2
